The source made the active and inactive calls.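 How the source made its calls, unless noted: active means inhibition at or above 50% at 10 µM; inactive means inhibition below 50%.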
Tests used:
[1] = inhibitors of TNFa-induced NFkB p65 translocation, primary screen, imaging, HUVEC, MLSMR starter and 10KST1 sets (AID 438;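 active means inhibition above 20% together with a positive visual image hit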;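 further: compound added about 3h40 before a 20 min TNFalpha stimulation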;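 on inhibition: signal is the nuclear over cytoplasmic p65 intensity ratio per well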); conditions: HUVEC TNFa-induced p65 nuclear translocation; cell count: measured here: nuclei count (cytotoxicity indicator), at 2.08 µM; inhibition: at 2 µM, stronger effect = higher value, 0% TNFa-plus-vehicle, 100% no-TNFa wells
[2] = inhibitors of mutant huntingtin aggregation, primary screen, imaging, exon1htt(103Q)mCFP cells, high-content imaging (AID 483;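 active means visual image review flags a hit and inhibition of aggregation exceeds 20%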;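 further: compound exposure lasted 3 days before fixation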;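 on nuclei count: percent of the per-plate median nuclei count of sample wells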); conditions: exon1htt(103Q)mCFP cell line, aggregate imaging, at 2 µM; inhibition of aggregation: stronger effect = higher value; nuclei count: measured here: cell count, toxicity
[3] = inhibitors of E-selectin induction by TNFa, primary screen, imaging, HUVEC, immunofluorescence, MLSMR starter and 10KST1 sets (AID 487;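 active means visually confirmed hit in the image check and inhibition above 20%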;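 on inhibition: signal is fraction of cell area covered by stained E-selectin grains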;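 on nuclei count: 100% = median nuclei count of all wells on the same plate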); conditions: HUVEC TNFalpha-induced E-selectin immunofluorescence imaging, at 2 µM; inhibition: stronger effect = higher value; nuclei count: measured here: cell number, toxicity
[4] = molecular target: Voltage-gated potassium channel subunit beta-2 (Rattus norvegicus) (UniProt P62483); assay: KvBeta enzyme negative modulators, primary screen, biochemical, NADPH fluorescence (AID 622;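 active means fluorescence slope higher than the sample average by over 3 SD, cut at about -0.22 in these data, passing the limit was not always enough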;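 further: slope of raw intensity against log time taken from 70 to 1610 s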); conditions: recombinant KvBeta, 4-cyanobenzaldehyde reduction, at 10 µM, stronger effect = higher value
Sequence of Voltage-gated potassium channel subunit beta-2 (Rattus norvegicus) (P62483 whole entry, looked up): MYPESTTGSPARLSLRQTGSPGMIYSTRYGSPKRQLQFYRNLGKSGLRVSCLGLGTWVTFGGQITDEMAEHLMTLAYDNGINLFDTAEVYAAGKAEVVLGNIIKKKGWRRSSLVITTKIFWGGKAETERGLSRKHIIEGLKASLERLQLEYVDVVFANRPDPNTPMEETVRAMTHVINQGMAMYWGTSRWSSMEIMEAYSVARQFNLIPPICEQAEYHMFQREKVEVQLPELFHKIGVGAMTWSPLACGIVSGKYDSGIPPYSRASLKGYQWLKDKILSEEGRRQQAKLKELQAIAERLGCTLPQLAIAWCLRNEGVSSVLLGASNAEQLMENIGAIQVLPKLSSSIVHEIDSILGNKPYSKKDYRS

[5] = molecular target: Voltage-gated potassium channel subunit beta-2 (Rattus norvegicus) (UniProt P62483); assay: KvBeta positive modulators, primary screen, biochemical, NADPH fluorescence (AID 623;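 active means NADPH fluorescence slope more negative than the mean of all samples by about 3 SD, 99.7% confidence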;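 further: fluorescence intensity change per second fitted from 20 to 320 s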); conditions: Recombinant KvBeta, NADPH fluorescence decrease slope, 10 min; at 10 µM; stronger effect = lower value
[6] = molecular target: Muscarinic acetylcholine receptor M4 (Homo sapiens) (UniProt P08173); assay: compounds altering M4/GIRK thallium flux, either direction, primary screen, M4 allosteric agonist project, cell-based, HEK293 M4/GIRK, BTC-AM (AID 625;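 active means fluorescence slope after compound addition differing from the mean of all tested samples at 99.7% confidence, mostly higher but some lower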;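 further: thallium influx through GIRK channels coupled to M4 in HEK293 cells with BTC-AM dye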); conditions: at 10 µM, actives lie on both sides
Sequence of Muscarinic acetylcholine receptor M4 (Homo sapiens) (P08173 whole entry, looked up): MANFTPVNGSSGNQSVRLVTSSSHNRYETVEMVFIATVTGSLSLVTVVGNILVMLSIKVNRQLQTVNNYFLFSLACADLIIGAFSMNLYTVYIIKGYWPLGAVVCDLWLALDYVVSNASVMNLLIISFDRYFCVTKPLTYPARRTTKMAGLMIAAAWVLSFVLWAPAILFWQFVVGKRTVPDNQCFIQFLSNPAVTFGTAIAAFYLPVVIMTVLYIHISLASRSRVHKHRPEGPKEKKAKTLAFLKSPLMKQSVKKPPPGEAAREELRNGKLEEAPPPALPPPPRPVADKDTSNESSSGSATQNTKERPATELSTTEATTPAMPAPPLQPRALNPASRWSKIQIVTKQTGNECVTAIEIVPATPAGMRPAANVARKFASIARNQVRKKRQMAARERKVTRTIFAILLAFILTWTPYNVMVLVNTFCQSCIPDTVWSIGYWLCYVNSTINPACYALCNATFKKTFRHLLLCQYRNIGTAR
In short: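 assay system = HEK293 cells with M4 receptor and GIRK channels | medium = pH 7.3 thallium assay buffer | doses = 10 µM final, single point | timing = cells overnight at 37 °C, BTC-AM loading 1 h, reads 2 min total | signal = BTC-AM fluorescence, 1 Hz kinetic reads | read-out = post-addition slope, 15–24 s, of baseline-normalized fluorescence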

[7] = inhibitors of Sendai virus-induced IRF3 signaling, primary screen, TLR/RLR signaling modifier project, cell-based, Sendai virus stimulus, luciferase, 10K MLSCN set (AID 602276); conditions: HEK293 RL24 IRF3 luciferase reporter, at 10 µM, stronger effect = higher value;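 further: firefly luciferase from ISG56 promoter only with Renilla not read in this screen; 0% = Sendai virus plus DMSO and 100% = medium plus DMSO without virus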
[8] = inhibitors of poly I:C-induced TLR3 signaling, primary screen, cell-based, poly I:C stimulus, luciferase, 10K MLSCN set (AID 602277;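 active means inhibition of the reporter signal at or above 50%; inactive means inhibition below 50%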); conditions: HEK293-TLR3 RL24 IRF3 luciferase reporter, at 10 µM, stronger effect = higher value

Compound	cell count [1]	inhibition [1]	inhibition of aggregation [2]	nuclei count [2]	inhibition [3]	nuclei count [3]	fluorescence slope [4]	NADPH fluorescence slope [5]	fluorescence slope [6]	inhibition [7]	inhibition [8]
COc1ccc(-c2nnc3ccc(SC(C(C)=O)C(C)=O)nn23)cc1OC	605	-17% (inactive)	14.3% (inactive)	100%	-47.2% (inactive)	94%	-0.348 (inactive)	-5.5e-05 (inactive)	0.00579 (inactive)	13.7% (inactive)	13.4% (inactive)
CC(=O)c1cccc(NC(=O)c2ccc(NS(C)(=O)=O)cc2)c1	486	-8.9% (inactive)	9% (inactive)	94.4%	32.6% (inactive)	98.5%	-0.444 (inactive)	-5.1e-05 (inactive)	0.00538 (inactive)	12.2% (inactive)	15.9% (inactive)
O=C(NCCc1ccccc1)C1CCN(S(=O)(=O)N2CCC3(CC2)OCCO3)CC1	715	0.2% (inactive)	-7.7% (inactive)	111%	16.5% (inactive)	104%	-0.544 (inactive)	-4.5e-05 (inactive)	0.00522 (inactive)	21.6% (inactive)	20.5% (inactive)
Oc1ccc(-c2onc(C(F)(F)F)c2-c2cscn2)c(O)c1	363	-0.5% (inactive)	-7% (inactive)	92.7%	-85.6% (inactive)	116%	-0.573 (inactive)	-5.1e-05 (inactive)	0.00657 (inactive)	14.9% (inactive)	-12.3% (inactive)
Cc1ccccc1-c1nc2ccccc2c(=O)n1C1CCS(=O)(=O)C1 (stereo not drawn)	368	3.8% (inactive)	-7.2% (inactive)	110%	-4.7% (inactive)	102%	-0.614 (inactive)	9.6e-06 (inactive)	0.00582 (inactive)	21% (inactive)	31% (inactive)
COc1cc2c(cc1OC)CN(C(=O)COc1ccc(C#N)cc1)CC2	283	-7.5% (inactive)	4.5% (inactive)	91.8%	4.1% (inactive)	90.3%	-0.574 (inactive)	-4.9e-05 (inactive)	0.00682 (inactive)	6.14% (inactive)	4.87% (inactive)
COc1ccccc1N(CC(=O)NCc1ccccc1)S(C)(=O)=O	665	-8.2% (inactive)	6.6% (inactive)	106%	-67.8% (inactive)	114%	-0.28 (inactive)	-4.1e-05 (inactive)	0.00584 (inactive)	-3.25% (inactive)	14% (inactive)
CCc1c(C)nc(N)n2c(SCC(=O)N3CCCc4ccccc43)nnc12	503	14.6% (inactive)	-13.3% (inactive)	123%	-251% (inactive)	147%	-0.454 (inactive)	-6.5e-05 (inactive)	0.00455 (inactive)	20.9% (inactive)	31.4% (inactive)
O=C(Nc1ccc(N2CCCC2=O)cc1)c1cccc(F)c1	226	-5.9% (inactive)	15.3% (inactive)	90.3%	-11.4% (inactive)	71.5%	-0.461 (inactive)	2e-05 (inactive)	0.00447 (inactive)	-49% (inactive)	-122% (inactive)
CC(O)CN(Cc1cccc(Cl)c1)CC(C)O (stereo not drawn)	473	0.5% (inactive)	1.4% (inactive)	100%	10.2% (inactive)	95.1%	-0.431 (inactive)	1.1e-05 (inactive)	0.00551 (inactive)	18.8% (inactive)	19.5% (inactive)
CCc1nccn1S(=O)(=O)c1ccc2ccc(C)cc2c1	319	-8.5% (inactive)	-4.1% (inactive)	104%	-60.6% (inactive)	112%	-0.512 (inactive)	1.6e-05 (inactive)	0.00461 (inactive)	-9.41% (inactive)	-15.4% (inactive)
CCSCCC(NC1=CC(=O)CC(C)(C)C1)C(=O)O (stereo not drawn)	353	9.3% (inactive)	13.5% (inactive)	98%	-77.8% (inactive)	94.9%	-0.566 (inactive)	-6.6e-05 (inactive)	0.00496 (inactive)	-16.8% (inactive)	98.7% (active)
COc1cc(NS(=O)(=O)c2ccc(Br)s2)cc(OC)c1	596	10.2% (inactive)	-27.3% (inactive)	99.5%	-77.9% (inactive)	94.3%	-0.402 (inactive)	6.7e-05 (inactive)	0.00547 (inactive)	9.26% (inactive)	10% (inactive)
COC(=O)c1nc2n(n1)C(c1ccc(OC)c(OC)c1)C(C(=O)OC1CCCCC1)=C(C)N2 (stereo not drawn)	603	-14.8% (inactive)	-3.4% (inactive)	99.2%	26.7% (inactive)	89.6%	-0.315 (inactive)	-5.5e-05 (inactive)	0.00696 (inactive)	4.26% (inactive)	12.6% (inactive)
CC(C(=O)N1CCOCC1)N1c2cccc3cccc(c23)S1(=O)=O (stereo not drawn)	341	-13.3% (inactive)	8.6% (inactive)	109%	-31.4% (inactive)	102%	-0.548 (inactive)	-2.9e-05 (inactive)	0.00313 (inactive)	17.3% (inactive)	20.6% (inactive)
CCCCCn1c(=O)[nH]c2cc(C(=O)NCCCN3CCCCC3)ccc2c1=O	255	-2.1% (inactive)	-0.1% (inactive)	77.4%	-32.3% (inactive)	109%	-0.298 (inactive)	-5.4e-05 (inactive)	0.00603 (inactive)	7.49% (inactive)	6.91% (inactive)
CCOC(=O)C(C)On1c(SC(C)C(=O)OCC)nc2ccccc2c1=O (stereo not drawn)	808	-3.9% (inactive)	10.3% (inactive)	103%	-57.6% (inactive)	107%	-0.582 (inactive)	-5.7e-05 (inactive)	0.0065 (inactive)	20% (inactive)	20% (inactive)
COCCn1c(=O)[nH]c2cc(C(=O)NCCCN3CCN(c4ccc(F)cc4)CC3)ccc2c1=O	333	21.3% (inactive)	-5.1% (inactive)	107%	-22.8% (inactive)	111%	-0.472 (inactive)	-3.1e-05 (inactive)	0.00483 (inactive)	16.2% (inactive)	9.46% (inactive)
COc1cc(OC)cc(-c2nc3nc(C)c(CCC(=O)O)c(C)n3n2)c1	681	-14.6% (inactive)	0.2% (inactive)	111%	46.5% (inactive)	97.4%	-0.522 (inactive)	-3.8e-05 (inactive)	0.00535 (inactive)	21.9% (inactive)	28.4% (inactive)
CCOC(=O)c1c(NC(=O)Cn2c(C)nc3ccccc32)sc2c1CCC2	459	-6.2% (inactive)	15.3% (inactive)	102%	-75.4% (inactive)	112%	-0.552 (inactive)	-2.4e-05 (inactive)	0.00437 (inactive)	17.3% (inactive)	24% (inactive)
CCCN(CCC)CCNC(=O)C(NS(=O)(=O)c1ccc2c(c1)CCC(=O)N2)c1ccccc1 (stereo not drawn)	524	0.7% (inactive)	-8.1% (inactive)	98.1%	-17.1% (inactive)	112%	-0.555 (inactive)	-5e-05 (inactive)	0.00588 (inactive)	8.32% (inactive)	24.9% (inactive)
CC(C)=CCCC(C)NC(=O)NC1CCCCC1 (stereo not drawn)	227	-9.6% (inactive)	-23.2% (inactive)	91.1%	-50.8% (inactive)	87%	-0.546 (inactive)	-2.7e-05 (inactive)	0.00495 (inactive)	-0.0287% (inactive)	-0.553% (inactive)
COc1ccccc1-c1noc(-c2cccnc2)n1	405	0% (inactive)	-5.9% (inactive)	106%	-6.3% (inactive)	125%	-0.568 (inactive)	-7.6e-05 (inactive)	0.00345 (inactive)	-24.5% (inactive)	-87.9% (inactive)
COC(=O)Cn1c(C)nc2c(sc3nc(C)cc(C)c32)c1=O	674	-5% (inactive)	14.7% (inactive)	81.2%	16% (inactive)	100%	-0.603 (inactive)	-2e-05 (inactive)	0.00473 (inactive)	-40.7% (inactive)	-91.2% (inactive)
Cc1nn(-c2ccccc2)c(Cl)c1C1C(C#N)=C(N)OC2=C1C(=O)CC(C)(C)C2 (stereo not drawn)	378	5.6% (inactive)	-4.8% (inactive)	100%	-110% (inactive)	113%	-0.577 (inactive)	-3.7e-05 (inactive)	0.00783 (inactive)	6.31% (inactive)	31.1% (inactive)
CCn1c2ccccc2c2cc(NC(=O)CSc3nnc(C4CC4)n3Cc3ccco3)ccc21	488	6.3% (inactive)	2.5% (inactive)	94.6%	36.4% (inactive)	94.6%	-0.461 (inactive)	2.1e-05 (inactive)	0.00526 (inactive)	12.7% (inactive)	17.6% (inactive)
Cc1cc(C)n2nc3nc(N4CCCCC4)nc(-c4ccco4)c3c2n1	315	-2.2% (inactive)	-24.4% (inactive)	105%	-260% (inactive)	86.7%	-0.433 (inactive)	1e-05 (inactive)	0.00465 (inactive)	12.6% (inactive)	2.12% (inactive)
CCOc1ccc(NC(=O)CSc2nnnn2CC(=O)O)cc1	482	-1.4% (inactive)	-19.1% (inactive)	112%	-110% (inactive)	122%	-0.561 (inactive)	-4.1e-05 (inactive)	0.00555 (inactive)	10.5% (inactive)	14.4% (inactive)
